Measurements from ChEMBL document CHEMBL2321841, “Structure-based drug design and potent anti-cancer activity of tricyclic 5:7:5-fused diimidazo[4,5-d:4',5'-f][1,3]diazepines” (Bioorg Med Chem, 2013).

What was measured:
[1] = Cytotoxicity against human H460 cells after 72 hrs by WST1 assay; format: functional, cell-based; settings: NCI-H460, 72 h
Method in brief: (§1)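 Cells were seeded the day before dosing at 0.5–1.7 × 10^3 cells/well in RPMI + 10% FBS. Compounds were dissolved in DMSO (stocks 100–200 mM) and tested at nine concentrations from 100 μM to 5 nM, in 4 replicates per dilution, with experiments repeated 1x or 2x. Exposure was 72 h at 37°C, 5% CO2, against a DMSO vehicle control. WST-1 was then added for 4 h and absorbance read at 450–690 nm.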

PC-3 [2] = assay: Cytotoxicity against human PC3 cells after 72 hrs by WST1 assay; format: functional, cell-based; settings: PC-3, 72 h; method in brief: as §1
OVCAR-3 [3] = assay: Cytotoxicity against human OVCAR3 cells after 72 hrs by WST1 assay; format: functional, cell-based; settings: OVCAR-3, 72 h; method in brief: as §1
A549 [4] = assay: Cytotoxicity against human A549 cells after 72 hrs by WST1 assay; format: functional, cell-based; settings: A549, 72 h; method in brief: as §1
MCF7 [5] = assay: Cytotoxicity against human MCF7 cells after 72 hrs by WST1 assay; format: functional, cell-based; settings: MCF7, 72 h; method in brief: as §1
MDA-MB-231 [6] = assay: Cytotoxicity against human MDA-MB-231 cells after 72 hrs by WST1 assay; format: functional, cell-based; settings: MDA-MB-231, 72 h; method in brief: as §1
A549 [7] = assay: Growth inhibition of human A549 cells at 100 uM after 72 hrs by WST1 assay; format: functional; settings: A549, 72 h, read-out: GI
Method in brief: (§2)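 The highest concentration, 100 μM, comes from a nine-point series (100 μM to 5 nM) of DMSO-dissolved compound. Cells were seeded the day before at 0.5–1.7 × 10^3 cells/well in RPMI + 10% FBS, with 4 replicates per dilution. Exposure was 72 h at 37°C, 5% CO2, against a DMSO vehicle control. WST-1 was added for 4 h and absorbance read at 450–690 nm. Growth inhibition by ≤75% was scored as not effective.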

MCF7 [8] = assay: Growth inhibition of human MCF7 cells at 100 uM after 72 hrs by WST1 assay; format: functional; settings: MCF7, 72 h, read-out: GI; method in brief: as §2
MDA-MB-231 [9] = assay: Growth inhibition of human MDA-MB-231 cells at 100 uM after 72 hrs by WST1 assay; format: functional; settings: MDA-MB-231, 72 h, read-out: GI; method in brief: as §2
PC-3 [10] = assay: Growth inhibition of human PC3 cells at 100 uM after 72 hrs by WST1 assay; format: functional; settings: PC-3, 72 h, read-out: GI; method in brief: as §2
[11] = Growth inhibition of human H460 cells at 100 uM after 72 hrs by WST1 assay; format: functional; settings: NCI-H460, 72 h, read-out: GI; method in brief: as §2
OVCAR-3 [12] = assay: Growth inhibition of human OVCAR3 cells at 100 uM after 72 hrs by WST1 assay; format: functional; settings: OVCAR-3, 72 h, read-out: GI; method in brief: as §2

| Structure (SMILES) | IC50 [1] [µM] | IC50 (PC-3 [2]) [µM] | IC50 (OVCAR-3 [3]) [µM] | IC50 (A549 [4]) [µM] | IC50 (MCF7 [5]) [µM] | IC50 (MDA-MB-231 [6]) [µM] | inhibition of growth at 100 µM (A549 [7]) [%] | inhibition of growth at 100 µM (MCF7 [8]) [%] | inhibition of growth at 100 µM (MDA-MB-231 [9]) [%] | inhibition of growth at 100 µM (PC-3 [10]) [%] | inhibition of growth at 100 µM [11] [%] | inhibition of growth at 100 µM (OVCAR-3 [12]) [%] |
| --- | --- | --- | --- | --- | --- | --- | --- | --- | --- | --- | --- | --- |
| COc1ccc(Cn2cnc3c4nc(=O)n(Cc5cccc(OC)c5)c-4ncnc32)cc1 | 1.55 | 5.15 | 2.5 |  |  |  |  |  |  |  |  |  |
| COc1ccc(Cn2c3ncnc4c(ncn4Cc4ccc(OC)cc4)c-3nc2=O)cc1 | 2.87 | 4.9 |  | 2.56 | 7.59 |  |  |  |  |  |  |  |
| COc1ccc(Cn2cnc3c4nc(=O)n(Cc5ccc(F)cc5)c-4ncnc32)cc1 |  |  |  | 1.65 | 4.05 |  |  |  |  |  |  |  |
| COc1ccc(Cn2cnc3c4nc(=O)n(Cc5cccc(C(F)(F)F)c5)c-4ncnc32)cc1 | 3.1 | 8.3 | 3.68 | 3.19 | 4.31 | 4.61 |  |  |  |  |  |  |
| COc1ccc(Cn2cnc3c4nc(=O)n(Cc5ccc(O)cc5)c-4ncnc32)cc1 | 4.68 | 5.12 | 4.36 | 4.21 | 6.58 | 3.15 |  |  |  |  |  |  |
| COCCOc1ccc(Cn2c3ncnc4c(ncn4Cc4ccc(OC)cc4)c-3nc2=O)cc1 | 5.14 | 6.7 | 5.45 | 4.89 | 14.8 | 5.61 |  |  |  |  |  |  |
| COc1ccc(Cn2cnc3c4nc(=O)n(Cc5ccc(OCCO)cc5)c-4ncnc32)cc1 | 10.9 | 19.7 | 13.2 | 12.3 | 27.2 | 10.6 |  |  |  |  |  |  |
| COc1ccc(Cn2cnc3c4nc(=O)n(Cc5cccnc5)c-4ncnc32)cc1 | 8.3 | 26.9 | 9.89 | 8.05 | 19.8 | 8.68 |  |  |  |  |  |  |
| COc1ccc(Cn2cnc3c4nc(=O)n(Cc5ccc(N(C)C)cc5)c-4ncnc32)cc1 | 8.44 | 202 | 9.43 | 8.81 | 15.1 | 8.82 |  |  |  |  |  |  |
| COc1ccc(Cn2cnc3c4nc(=O)n(CCN5CCCCC5)c-4ncnc32)cc1 |  |  |  |  |  |  | ≤ 75 | ≤ 75 | ≤ 75 | ≤ 75 | ≤ 75 | ≤ 75 |
| COc1ccc(Cn2cnc3c4nc(=O)n(CCN5CCOCC5)c-4ncnc32)cc1 |  |  |  |  |  |  | ≤ 75 | ≤ 75 | ≤ 75 | ≤ 75 | ≤ 75 | ≤ 75 |
| COc1ccc(Cn2c3ncnc4c(ncn4Cc4ccc(F)cc4)c-3nc2=O)cc1 | 5.06 | 7.67 |  | 4.4 | 5.87 | 5.33 |  |  |  |  |  | ≤ 75 |
| COc1ccc(Cn2cnc3c4nc(=O)n(-c5ccccc5)c-4ncnc32)cc1 |  |  |  |  |  |  | ≤ 75 | ≤ 75 | ≤ 75 | ≤ 75 | ≤ 75 | ≤ 75 |
| COc1ccc(Cn2cnc3c4nc(=O)n(-c5ccc(OC)cc5)c-4ncnc32)cc1 |  |  |  |  |  |  | ≤ 75 | ≤ 75 | ≤ 75 | ≤ 75 | ≤ 75 | ≤ 75 |
| COc1ccc(CCn2c3ncnc4c(ncn4Cc4ccc(OC)cc4)c-3nc2=O)cc1 |  |  |  |  |  |  | ≤ 75 | ≤ 75 | ≤ 75 | ≤ 75 | ≤ 75 | ≤ 75 |
| CCn1c2ncnc3c(ncn3Cc3ccc(OC)cc3)c-2nc1=O |  |  |  |  |  |  | ≤ 75 | ≤ 75 | ≤ 75 | ≤ 75 | ≤ 75 | ≤ 75 |
| CCOC(=O)Cn1c2ncnc3c(ncn3Cc3ccc(OC)cc3)c-2nc1=O | 34.5 |  |  | 33.5 |  | 37 |  | ≤ 75 |  | ≤ 75 |  | ≤ 75 |

| Structure (SMILES) | IC50 [1] [µM] | IC50 (PC-3 [2]) [µM] | IC50 (OVCAR-3 [3]) [µM] | IC50 (A549 [4]) [µM] | IC50 (MCF7 [5]) [µM] | IC50 (MDA-MB-231 [6]) [µM] | inhibition of growth at 100 µM (A549 [7]) [%] | inhibition of growth at 100 µM (MCF7 [8]) [%] | inhibition of growth at 100 µM (MDA-MB-231 [9]) [%] | inhibition of growth at 100 µM (PC-3 [10]) [%] | inhibition of growth at 100 µM [11] [%] | inhibition of growth at 100 µM (OVCAR-3 [12]) [%] |
| --- | --- | --- | --- | --- | --- | --- | --- | --- | --- | --- | --- | --- |
| COc1ccc(Cn2cnc3c4nc(=O)n(CCCl)c-4ncnc32)cc1 | 7.9 | 9.33 |  | 8.63 |  |  |  | ≤ 75 | ≤ 75 |  |  | ≤ 75 |
| COc1ccc(Cn2cnc3c4nc(=O)n(Cc5ccc(Cl)cc5)c-4ncnc32)cc1 | 0.85 | 0.92 | 0.88 | 0.78 | 2.38 | 0.97 |  |  |  |  |  |  |
| COc1ccc(Cn2cnc3c4nc(=O)n(Cc5ccc(Br)cc5)c-4ncnc32)cc1 | 0.57 | 0.98 | 1.62 | 0.63 | 1.02 | 1.16 |  |  |  |  |  |  |
| COc1ccc(Cn2cnc3c4nc(=O)n(Cc5ccccc5OC)c-4ncnc32)cc1 |  |  |  |  |  |  | ≤ 75 | ≤ 75 | ≤ 75 | ≤ 75 | ≤ 75 | ≤ 75 |
| COc1ccc(Cn2cnc3c4nc(=O)n(Cc5cccc(F)c5)c-4ncnc32)cc1 | 1.24 | 1.83 | 3.18 | 1.2 | 1.64 | 2.7 |  |  |  |  |  |  |
| COc1ccc(Cn2cnc3c4nc(=O)n(Cc5ccc(F)c(F)c5)c-4ncnc32)cc1 | 0.74 | 1.59 | 2.27 | 0.99 | 1.75 | 1.7 |  |  |  |  |  |  |
| COc1ccc(Cn2cnc3c4nc(=O)n(Cc5cccc(Cl)c5)c-4ncnc32)cc1 | 1 | 0.97 | 1.07 | 0.89 | 2.49 | 1.15 |  |  |  |  |  |  |
| COc1ccc(Cn2cnc3c4nc(=O)n(Cc5cccc(Br)c5)c-4ncnc32)cc1 | 1.17 | 2.57 | 1.54 | 1.37 | 1.85 | 1.53 |  |  |  |  |  |  |
| COc1ccc(Cn2c3nc(C)nc4c(ncn4Cc4ccc(OC)cc4)c-3nc2=O)cc1 |  |  |  |  |  |  | ≤ 75 | ≤ 75 | ≤ 75 | ≤ 75 | ≤ 75 | ≤ 75 |
| CCc1nc2n(Cc3ccc(OC)cc3)c(=O)nc-2c2ncn(Cc3ccc(OC)cc3)c2n1 |  |  |  |  |  |  | ≤ 75 | ≤ 75 | ≤ 75 | ≤ 75 | ≤ 75 | ≤ 75 |
| COc1ccc(Cn2c3nc(-c4ccccc4)nc4c(ncn4Cc4ccc(OC)cc4)c-3nc2=O)cc1 |  |  |  |  |  |  | ≤ 75 | ≤ 75 | ≤ 75 | ≤ 75 | ≤ 75 | ≤ 75 |
| COc1ccc(Cn2c3nc(-c4ccc(C)cc4)nc4c(ncn4Cc4ccc(OC)cc4)c-3nc2=O)cc1 |  |  |  |  |  |  | ≤ 75 | ≤ 75 | ≤ 75 | ≤ 75 | ≤ 75 | ≤ 75 |
| COc1ccc(Cn2c3nc(CCC(=O)O)nc4c(ncn4Cc4ccc(OC)cc4)c-3nc2=O)cc1 |  |  |  |  |  |  | ≤ 75 | ≤ 75 | ≤ 75 | ≤ 75 | ≤ 75 | ≤ 75 |
| COc1ccc(Cn2c3nc(CCCC(=O)O)nc4c(ncn4Cc4ccc(OC)cc4)c-3nc2=O)cc1 |  |  |  |  |  |  | ≤ 75 | ≤ 75 | ≤ 75 | ≤ 75 | ≤ 75 | ≤ 75 |
| COc1ccc(Cn2c3ncnc4c(ncn4Cc4ccccc4)c-3nc2=O)cc1 |  |  |  |  |  |  | ≤ 75 | ≤ 75 | ≤ 75 | ≤ 75 | ≤ 75 | ≤ 75 |
| CCn1cnc2c3nc(=O)n(Cc4ccc(OC)cc4)c-3ncnc21 |  |  |  |  |  |  | ≤ 75 | ≤ 75 | ≤ 75 | ≤ 75 | ≤ 75 | ≤ 75 |
